Experimental data published in ChEMBL document CHEMBL3769387, “α-Glucosidase inhibition and antihyperglycemic activity of flavonoids from Ampelopsis grossedentata and the flavonoid derivatives” (Bioorg Med Chem, 2016).
Blank lines part the entries; values can stand above or below the compound they belong to. Activity calls are given as the source filed them. No cut-off for these calls is given here.

Assays:
Mus musculus [1] = assay: Hypoglycemic effect in Kunming mouse model of STZ-induced diabetes assessed as reduction in fasting blood glucose level at 50 mg/kg, po measured at 7 hrs post dose by glucometry analysis relative to control; format: functional; design: scale not given: the % may be the effect or the level left
How it was run: (§1)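 STZ-diabetic Kunming mice (single i.p. streptozotocin 100 mg/kg in citrate buffer pH 4.5, fasting; glucose checked day 7), fasted, dosed orally in 0.5 % CMC–Na with vehicle-only controls. Tail-vein glucometer readings at 0, 1.5, 3, 5, 7 and 9 h post-dose; percent change relative to vehicle group. n = 6; mean ± SEM, one-way ANOVA with post-hoc test.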

Mus musculus [2] = assay: Hypoglycemic effect in Kunming mouse model of STZ-induced diabetes assessed as reduction in fasting blood glucose level at 100 mg/kg, po measured at 1.5 hrs post dose by glucometry analysis relative to control; format: functional; design: scale not given: the % may be the effect or the level left; how it was run: as §1
Mus musculus [3] = assay: Antihyperglycemic effect in Kunming mouse model of STZ-induced diabetes assessed as reduction in postprandial blood glucose level at 25 mg/kg, po administered 30 mins before sucrose challenge measured after 30 to 90 mins by oral sucrose tolerance test; format: functional, organism-based
How it was run: (§2)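 Diabetes induced in Kunming mice (4–6 weeks) by single i.p. streptozotocin 100 mg/kg in citrate buffer pH 4.5 under fasting, glucose checked on day 7. Fasted mice dosed orally in 0.5 % CMC–Na (vehicle controls), then sucrose 3 g/kg orally after 30 min; tail-vein glucometer readings at 0–3.0 h post-load. n = 6; mean ± SEM, one-way ANOVA with post-hoc test.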

Mus musculus [4] = assay: Hypoglycemic effect in Kunming mouse model of STZ-induced diabetes assessed as reduction in fasting blood glucose level at 50 mg/kg, po measured at 3 hrs post dose by glucometry analysis relative to control; format: functional; design: scale not given: the % may be the effect or the level left; how it was run: as §1
Mus musculus [5] = assay: Hypoglycemic effect in Kunming mouse assessed as reduction in fasting blood glucose level at 25 to 100 mg/kg, po measured at 1.5 to 9 hrs post dose by glucometry analysis; format: functional, organism-based
How it was run: (§3)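 Fasted normal Kunming mice (4–6 weeks) given single oral dose suspended in 0.5 % CMC–Na; control group received vehicle only. Tail-vein glucose measured by glucometer at 0, 1.5, 3, 5, 7 and 9 h after administration. Six mice per group; mean ± SEM, one-way ANOVA followed by Tukey's or Dunnett's test versus control.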

Mus musculus [6] = assay: Antihyperglycemic effect in Kunming mouse model of STZ-induced diabetes assessed as reduction in postprandial blood glucose level at 50 and 100 mg/kg, po administered 30 mins before sucrose challenge measured after 30 to 90 mins by oral sucrose tolerance test; format: functional, organism-based; how it was run: as §2
Mus musculus [7] = assay: Antihyperglycemic effect in Kunming mouse assessed as reduction in postprandial blood glucose level at 25 mg/kg, po administered 30 mins before sucrose challenge measured after 30 to 90 mins by oral sucrose tolerance test; format: functional, organism-based
How it was run: (§4)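 Male/female unspecified Kunming mice, 4–6 weeks old, fasted. Oral dosing suspended in 0.5 % CMC–Na (controls given vehicle alone); sucrose 3 g/kg orally 30 min later. Six mice per group; mean ± SEM, one-way ANOVA with Tukey's or Dunnett's test.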

Mus musculus [8] = assay: Hypoglycemic effect in Kunming mouse model of STZ-induced diabetes assessed as reduction in fasting blood glucose level at 100 mg/kg, po measured at 3 hrs post dose by glucometry analysis relative to control; format: functional; design: scale not given: the % may be the effect or the level left; how it was run: as §1
[9] = Competitive inhibition of Saccharomyces cerevisiae alpha-glucosidase using p-nitrophenyl-alpha-D-glucopyranoside as substrate by Lineweaver-Burk plot analysis
How it was run: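 Enzyme kinetics run with rising concentrations of 4-nitrophenyl α-D-glucopyranoside and of inhibitor; mode of inhibition assigned from Lineweaver–Burk plots under Michaelis–Menten kinetics.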

Mus musculus [10] = assay: Hypoglycemic effect in Kunming mouse model of STZ-induced diabetes assessed as reduction in fasting blood glucose level at 100 mg/kg, po measured at 5 hrs post dose by glucometry analysis relative to control; format: functional; design: scale not given: the % may be the effect or the level left; how it was run: as §1
Mus musculus [11] = assay: Hypoglycemic effect in Kunming mouse model of STZ-induced diabetes assessed as reduction in fasting blood glucose level at 50 mg/kg, po measured at 9 hrs post dose by glucometry analysis relative to control; format: functional; design: scale not given: the % may be the effect or the level left; how it was run: as §1
Mus musculus [12] = assay: Hypoglycemic effect in Kunming mouse model of STZ-induced diabetes assessed as reduction in fasting blood glucose level at 50 mg/kg, po measured at 1.5 hrs post dose by glucometry analysis relative to control; format: functional; design: scale not given: the % may be the effect or the level left; how it was run: as §1
[13] = Inhibition of Saccharomyces cerevisiae alpha-glucosidase using p-nitrophenyl-alpha-D-glucopyranoside as substrate preincubated for 10 mins followed by substrate addition measured after 30 mins by microplate reader analysis
How it was run: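 α-Glucosidase 0.1 U/mL and p-NPG 1.0 mM in 0.1 M potassium phosphate pH 6.7; samples in DMSO. Inhibitor preincubated with enzyme 10 min at 37 °C, substrate added, 30 min at 37 °C, stopped with 1 M Na2CO3; absorbance 405 nm with blank correction. Five concentrations, triplicate; IC50 as mean ± SEM of three independent experiments.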

Mus musculus [14] = assay: Hypoglycemic effect in Kunming mouse model of STZ-induced diabetes assessed as reduction in fasting blood glucose level at 50 mg/kg, po measured at 5 hrs post dose by glucometry analysis relative to control; format: functional; design: scale not given: the % may be the effect or the level left; how it was run: as §1
Mus musculus [15] = assay: Hypoglycemic effect in Kunming mouse model of STZ-induced diabetes assessed as reduction in fasting blood glucose level at 100 mg/kg, po measured at 7 hrs post dose by glucometry analysis relative to control; format: functional; design: scale not given: the % may be the effect or the level left; how it was run: as §1
Mus musculus [16] = assay: Hypoglycemic effect in Kunming mouse model of STZ-induced diabetes assessed as reduction in fasting blood glucose level at 100 mg/kg, po measured at 9 hrs post dose by glucometry analysis relative to control; format: functional; design: scale not given: the % may be the effect or the level left; how it was run: as §1
Mus musculus [17] = assay: Antihyperglycemic effect in Kunming mouse assessed as reduction in postprandial blood glucose level at 50 and 100 mg/kg, po administered 30 mins before sucrose challenge measured after 30 to 90 mins by oral sucrose tolerance test; format: functional, organism-based; how it was run: as §4
Mus musculus [18] = assay: Hypoglycemic effect in Kunming mouse assessed as reduction in fasting blood glucose level at 10 mg/kg, po measured at 1.5 to 9 hrs post dose by glucometry analysis; format: functional, organism-based; how it was run: as §3
Mus musculus [19] = assay: Hypoglycemic effect in Kunming mouse model of STZ-induced diabetes assessed as reduction in fasting blood glucose level at 10 mg/kg, po measured at 1.5 to 9 hrs post dose by glucometry analysis; format: functional, organism-based; how it was run: as §1

SMILES: Cc1ccc(S(=O)(=O)N(CCO)CCOc2c(O)cc(-c3oc4cc(O)cc(O)c4c(=O)c3O)cc2O)cc1
- Activity (Mus musculus [1]): 59.6%
- Activity (Mus musculus [2]): 37%
- Activity (Mus musculus [3]): inactive
- Activity (Mus musculus [4]): 35.9%
- Activity (Mus musculus [5]): inactive
- Activity (Mus musculus [6]): Active
- Activity (Mus musculus [7]): inactive
- Activity (Mus musculus [8]): 45.1%
- Ki [9]: 10.3 µM
- Activity (Mus musculus [10]): 60%
- Activity (Mus musculus [11]): 61.5%
- Activity (Mus musculus [12]): 27.8%
- IC50 [13]: 9.3 µM
- Activity (Mus musculus [14]): 47.3%
- Activity (Mus musculus [15]): 65.4%
- Activity (Mus musculus [16]): 67.3%
- Activity (Mus musculus [17]): Active

SMILES: O=C1c2c(O)cc(O)cc2O[C@H](c2cc(O)c(O)c(O)c2)[C@H]1O [AMPELOPSIN]
- IC50 [13]: 634 µM

SMILES: O=c1c(O)c(-c2cc(O)c(O)c(O)c2)oc2cc(O)cc(O)c12 [MYRICETIN]
- IC50 [13]: 319 µM

SMILES: O=c1c(O)c(-c2cc(O)c(OCCN(CCO)c3ccccc3)c(O)c2)oc2cc(O)cc(O)c12
- IC50 [13]: 41.1 µM

SMILES: COc1ccc(Cl)cc1C(=O)NCCc1ccc(S(=O)(=O)NC(=O)NC2CCCCC2)cc1
- Activity (Mus musculus [18]): Active
- Activity (Mus musculus [19]): Active

SMILES: O=c1c(O)c(-c2cc(O)c(OCCO)c(O)c2)oc2cc(O)cc(O)c12
- IC50 [13]: 84.5 µM

SMILES: O=c1c(O)c(-c2cc(O)c(OCCOCCOCCO)c(O)c2)oc2cc(O)cc(O)c12
- IC50 [13]: 233 µM

The remaining compounds from weak to strong by IC50 [13], led by results:

- IC50 [13]: 838 µM
SMILES: C[C@@H]1O[C@@H](Oc2c(-c3cc(O)c(O)c(O)c3)oc3cc(O)cc(O)c3c2=O)[C@H](O)[C@H](O)[C@H]1O

- IC50 [13]: 720 µM
SMILES: C[C@@H]1O[C@@H](O[C@@H]2[C@@H](O)[C@H](O)[C@H](O[C@H]3[C@H](O)[C@@H](O)C(O)O[C@@H]3CO)O[C@H]2CO)[C@@H](O)[C@H](O)[C@H]1N[C@H]1C=C(CO)[C@@H](O)[C@H](O)[C@H]1O (stereo partly drawn)

- IC50 [13]: 463 µM
SMILES: O=c1c(O)c(-c2cc(O)c(OCCOCCOCCOCCO)c(O)c2)oc2cc(O)cc(O)c12

- IC50 [13]: 43.8 µM
SMILES: O=c1c(O)c(-c2cc(O)c(OCCOCCO)c(O)c2)oc2cc(O)cc(O)c12
